ChEMBL document CHEMBL1132974 (J Med Chem, 2000)

Key:
[1] = target: Histamine H1 receptor (Cavia porcellus) (UniProt P31389); experiment: Negative logarithm of receptor dissociation constant Kp was reported; type: functional
In short: (§1)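 Guinea-pig ileum (0.1 µM atropine, 37 °C Tyrode's). […] Where several partial-agonist concentrations were used, the overall value comes from a Kaumann-Marano plot with slope constrained to unity.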

[2] = target: Histamine H1 receptor (Cavia porcellus) (UniProt P31389); experiment: Relative potency in guinea pig ileum whole segment; value ranges from 0.4 to 0.6; type: functional, tissue-based
[3] = target: Histamine H1 receptor (Cavia porcellus) (UniProt P31389); experiment: Intrinsic activity was reported in guinea pig ileum whole segment.; type: functional, tissue-based
[4] = target: Histamine H1 receptor (Cavia porcellus, UniProt P31389); experiment: Effective concentration for agonist activity in guinea pig ileum whole segment; type: functional, tissue-based
[5] = target: Histamine H1 receptor (Cavia porcellus) (UniProt P31389); experiment: Relative potency was recorded in endothelium-denuded guinea pig; value ranges from 5.68 to 5.93; type: functional
In short: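 Guinea-pig thoracic aortic rings (2–4 mm), endothelium rubbed off, isometric (10 mN), modified Krebs-Henseleit (1.80 mM Ca2+), 37 °C. Cimetidine, corticosterone and cocaine (30 µM each), prazosin and yohimbine (0.3 µM each) and propranolol (0.1 µM) were present. […] The pEC50 shift was corrected using untreated control preparations.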

[6] = target: Histamine H1 receptor (Cavia porcellus) (UniProt P31389); experiment: Intrinsic activity was reported in endothelium-denuded guinea pig(pre contracted with PGF-2 alpha) at a concentration of 10 uM; type: functional
In short: (§2)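 Endothelium-denuded guinea-pig aortic rings, set up as in the contraction assay, challenged twice with PGF2α (10 µM). Rings were precontracted with a threshold PGF2α level (usually 0.4–1.5 µM, 10–20% of the 10 µM response).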

[7] = target: Histamine H1 receptor (Cavia porcellus) (UniProt P31389); experiment: Intrinsic activity was reported at a concentration of 10 uM; type: functional
[8] = target: Histamine H1 receptor (Cavia porcellus) (UniProt P31389); experiment: pA2 was recorded in endothelium-denuded guinea pig(pre contracted with PGF-2 alpha).value ranges from 5.66 to 6.19
[9] = target: Histamine H1 receptor (Rattus norvegicus) (UniProt P31390); experiment: Relative potency was recorded in relaxed rat aortic rings; value ranges from […] to […]; type: functional, tissue-based; settings: Aorta
[10] = target: Histamine H1 receptor (Cavia porcellus) (UniProt P31389); experiment: Intrinsic activity was reported in guinea pig ileal whole segment.; type: functional
[11] = target: Histamine H1 receptor (Rattus norvegicus) (UniProt P31390); experiment: The compound was evaluated for intrinsic activity i.e. maximum histamine controls relative to contraction evoked by 10 uM PGF2-alpha in relaxed rat aortic rings; type: functional, tissue-based; settings: Aorta
[12] = species: Cavia porcellus; experiment: Effective concentration for agonism activity in endothelium-denuded guinea pig aortic segment; settings: Aorta, read-out: Log EC50 (converted)
[13] = species: Cavia porcellus; experiment: Effective concentration for agonism activity in Endothelium-Denuded guinea pig aortic segment; settings: Aorta, read-out: Log EC50 (converted)
[14] = species: Rattus norvegicus; experiment: tissue or blood; settings: Aorta, read-out: Log EC50 (converted)
[15] = species: Cavia porcellus; experiment: Effective concentration for agonism activity in guinea pig ileal whole segment; settings: read-out: Log EC50 (converted)
[16] = target: Serotonin 3 (5-HT3) receptor; experiment: Compound was evaluated for its antagonist affinity towards 5-hydroxytryptamine 3 receptor of guinea pig; type: functional, Cavia porcellus
In short: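 Functional antagonism assays in guinea-pig tissues, each run with 1 µM mepyramine present: M3 (whole ileum), β1 (right atrium), 5-HT1B (iliac artery), 5-HT3 (quiescent ileal longitudinal muscle with myenteric plexus). Results are given as apparent pA2, or pD'2 when only curve depression occurred.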

[17] = target: Histamine H1 receptor (Cavia porcellus) (UniProt P31389); experiment: The compound was evaluated for intrinsic activity i.e. maximum histamine controls relative to contraction evoked by 10 uM PGF2-alpha; type: functional; in short: as §2
[18] = target: Histamine H1 receptor (Cavia porcellus) (UniProt P31389); experiment: Negative logarithm of receptor dissociation constant Kp was reported guinea pig ileal whole segment; type: functional; in short: as §1
[19] = target: Histamine H1 receptor (Cavia porcellus) (UniProt P31389); experiment: Intrinsic activity was reported in guinea pig ileum whole segment; type: functional, tissue-based
[20] = target: Histamine H1 receptor (Rattus norvegicus) (UniProt P31390); experiment: maximum relaxation evoked by carbachol in relaxed rat aortic rings with intact endothelium, submaximally precontracted with 15.8 nM U-46,619; type: functional, tissue-based; settings: Aorta
[21] = target: Histamine H1 receptor (Cavia porcellus) (UniProt P31389); experiment: Antagonist effects was studied on contraction of guinea-pig ileum preparation; value ranges from 3 to 30; f means observed by Kaumann-Marano plot; type: functional, tissue-based
[22] = target: Histamine H1 receptor (Cavia porcellus) (UniProt P31389); experiment: concentration of mepyramine was determined; value ranges from 1 to 30; type: functional
In short: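 Guinea-pig ileum segments (either sex), mounted isotonically (0.5 g preload) at 37 °C in aerated Tyrode's with 0.1 µM atropine. […] Full pA2 was taken from an Arunlakshana-Schild plot with the slope constrained to unity.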

[23] = target: Histamine H1 receptor (Rattus norvegicus) (UniProt P31390); experiment: Intrinsic activity of the histamine as reported in relaxed rat aortic rings with intact endothelium, submaximally precontracted with 15.8 nM U-46,619; type: functional, tissue-based; settings: Aorta
[24] = target: Histamine H1 receptor (Cavia porcellus) (UniProt P31389); experiment: The compound was evaluated for intrinsic activity i.e. second curves of histamine controls set to 100%, aorta primed with histamine; termed: intrinsic activity

Chain of Histamine H1 receptor (Rattus norvegicus) (P31390 whole entry): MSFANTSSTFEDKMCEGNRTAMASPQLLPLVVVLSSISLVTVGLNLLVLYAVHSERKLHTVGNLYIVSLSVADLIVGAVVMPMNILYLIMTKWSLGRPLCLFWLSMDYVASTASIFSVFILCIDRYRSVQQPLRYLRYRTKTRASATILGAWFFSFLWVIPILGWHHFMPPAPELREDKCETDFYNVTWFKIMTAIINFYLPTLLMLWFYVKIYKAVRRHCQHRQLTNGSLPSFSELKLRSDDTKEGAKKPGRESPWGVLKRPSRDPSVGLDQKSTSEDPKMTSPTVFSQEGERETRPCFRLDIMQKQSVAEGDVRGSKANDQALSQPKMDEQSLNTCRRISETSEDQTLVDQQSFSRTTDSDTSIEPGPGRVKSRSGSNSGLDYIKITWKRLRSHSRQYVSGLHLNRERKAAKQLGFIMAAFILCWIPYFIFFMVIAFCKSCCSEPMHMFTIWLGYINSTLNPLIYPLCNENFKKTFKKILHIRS
Chain of Histamine H1 receptor (Cavia porcellus) (P31389 whole entry): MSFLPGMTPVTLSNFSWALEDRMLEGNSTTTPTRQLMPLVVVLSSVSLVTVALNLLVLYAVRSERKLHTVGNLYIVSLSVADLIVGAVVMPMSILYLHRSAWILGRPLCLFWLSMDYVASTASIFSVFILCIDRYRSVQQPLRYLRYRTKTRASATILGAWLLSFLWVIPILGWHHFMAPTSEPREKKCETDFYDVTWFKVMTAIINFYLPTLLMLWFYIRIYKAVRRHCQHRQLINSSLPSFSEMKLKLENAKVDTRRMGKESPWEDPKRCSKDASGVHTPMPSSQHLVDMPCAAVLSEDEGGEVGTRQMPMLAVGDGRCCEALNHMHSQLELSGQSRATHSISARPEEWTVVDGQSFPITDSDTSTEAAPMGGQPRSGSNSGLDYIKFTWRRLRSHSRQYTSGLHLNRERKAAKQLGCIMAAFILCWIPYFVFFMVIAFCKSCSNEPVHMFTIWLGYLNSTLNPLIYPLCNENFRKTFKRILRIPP
Chain of Histamine H1 receptor (P31389 whole entry): as above

NCCc1c[nH]c(CC(c2ccccc2)c2ccccc2)n1 gave a pKp [1] of 3.87, a Relative potency [2] of 0.5 and an Emax [3] of 50. It also gave an EC50 [4] of 40700 nM.
NCCc1c[nH]c(CCCC(c2ccccc2)c2ccccc2)n1 was tested, and the pA2 [5] was 5.8, the Emax [6] was 0 and the Emax [7] was 0. It also gave a pKp [1] of 5.94, a pA2 [8] of 5.92 and a pA2 [9] of 5.72. For the same molecule, the Emax [10] was 2 and the Emax [11] was 0.
With NCCc1c[nH]cn1 [HISTAMINE] the EC50 [12] was 2240 nM, the EC50 [13] was 316 nM and the EC50 [14] was 4470 nM. For the same molecule, the EC50 [15] was 200 nM.
NCCc1c[nH]c(CCC(c2ccccc2)c2ccccc2)n1 was tested, and the pA2 [16] was < 5.7, the Emax [17] was 84 and the pKp [18] was 6.04. The Emax [19] was 100, the Emax [20] was 46 and the Concentration [21] was 30 µM. It also gave a Concentration [22] of 30 nM, an Emax [23] of 50 and an Emax [24] of 72.
